Assays:
[1] = target: T1, Steroid 17-alpha-hydroxylase/17,20 lyase (Rattus norvegicus, UniProt P11715); test: Inhibition of CYP17 in Sprague-Dawley rat testes microsomes using 17-alpha hydroxyprogesterone as substrate and NADPH as cofactor pretreated for 5 mins followed by substrate and cofactor addition after 60 mins by LC/Ms analysis; design: species or system Testis
T1 sequence (P11715 whole entry): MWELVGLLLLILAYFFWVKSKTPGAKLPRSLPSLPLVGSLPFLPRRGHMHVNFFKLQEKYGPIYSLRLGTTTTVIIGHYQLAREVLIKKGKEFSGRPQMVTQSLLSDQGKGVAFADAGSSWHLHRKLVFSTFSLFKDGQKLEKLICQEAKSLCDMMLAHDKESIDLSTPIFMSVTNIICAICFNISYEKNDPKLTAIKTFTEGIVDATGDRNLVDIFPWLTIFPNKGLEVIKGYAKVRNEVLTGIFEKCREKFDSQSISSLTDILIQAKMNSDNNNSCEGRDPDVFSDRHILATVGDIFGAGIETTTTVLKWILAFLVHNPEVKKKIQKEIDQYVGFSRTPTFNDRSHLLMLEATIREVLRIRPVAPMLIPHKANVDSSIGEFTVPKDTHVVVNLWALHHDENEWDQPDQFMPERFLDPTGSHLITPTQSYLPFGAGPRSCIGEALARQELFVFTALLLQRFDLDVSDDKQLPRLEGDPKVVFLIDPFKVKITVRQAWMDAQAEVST
How it was run: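 Rat testis microsomes from male SD rats weighing 220–250 g, prepared at 4 °C by differential centrifugation (9000 g, then 105,000 g pellet). 2 µg protein in 0.05 M phosphate pH 7.5 preincubated with inhibitor 5 min at 25 °C. Started with 10 µM 17α-hydroxyprogesterone plus 4.2 mM NADPH, 60 min at 25 °C, stopped with methanol. Androstenedione measured by LC/MS; IC50 is the mean of at least three experiments.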

[2] = target: T2, CYP2C9 (Homo sapiens, UniProt P11712); test: Inhibition of human hepatic CYP2C9 at 1 uM relative to control; format: ADME
[3] = target: T3, CYP2C19 (Homo sapiens, UniProt P33261); test: Inhibition of human hepatic CYP2C19 at 10 uM relative to control; format: ADME
[4] = target: T4, CYP1A2 (Homo sapiens, UniProt P05177); test: Inhibition of human hepatic CYP1A2 at 10 uM relative to control; format: ADME
T4 sequence (P05177 whole entry): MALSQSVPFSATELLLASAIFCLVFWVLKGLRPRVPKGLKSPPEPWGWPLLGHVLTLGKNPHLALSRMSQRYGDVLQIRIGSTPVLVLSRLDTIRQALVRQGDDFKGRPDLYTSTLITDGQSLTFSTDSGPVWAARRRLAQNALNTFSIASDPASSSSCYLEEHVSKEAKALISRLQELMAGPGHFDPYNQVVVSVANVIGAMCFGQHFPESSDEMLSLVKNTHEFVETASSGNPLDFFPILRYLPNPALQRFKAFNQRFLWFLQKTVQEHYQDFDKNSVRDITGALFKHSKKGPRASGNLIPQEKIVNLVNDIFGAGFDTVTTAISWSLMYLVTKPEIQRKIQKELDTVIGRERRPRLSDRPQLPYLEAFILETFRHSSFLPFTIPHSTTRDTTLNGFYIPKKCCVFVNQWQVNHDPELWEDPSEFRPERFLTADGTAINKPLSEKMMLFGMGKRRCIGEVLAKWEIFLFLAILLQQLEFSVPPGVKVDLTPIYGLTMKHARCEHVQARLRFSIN

[5] = target: T4, CYP1A2; test: Inhibition of human hepatic CYP1A2 at 1 uM relative to control; format: ADME
[6] = target: T3, CYP2C19; test: Inhibition of human hepatic CYP2C19 at 1 uM relative to control; format: ADME
[7] = target: T5, Steroid 17-alpha-hydroxylase/17,20 lyase (Homo sapiens, UniProt P05093); test: Residual CYP17 activity in human NCI-H295R cells assessed as testosterone production at 1 uM measured after 72 hrs relative to control
T5 sequence (P05093 whole entry): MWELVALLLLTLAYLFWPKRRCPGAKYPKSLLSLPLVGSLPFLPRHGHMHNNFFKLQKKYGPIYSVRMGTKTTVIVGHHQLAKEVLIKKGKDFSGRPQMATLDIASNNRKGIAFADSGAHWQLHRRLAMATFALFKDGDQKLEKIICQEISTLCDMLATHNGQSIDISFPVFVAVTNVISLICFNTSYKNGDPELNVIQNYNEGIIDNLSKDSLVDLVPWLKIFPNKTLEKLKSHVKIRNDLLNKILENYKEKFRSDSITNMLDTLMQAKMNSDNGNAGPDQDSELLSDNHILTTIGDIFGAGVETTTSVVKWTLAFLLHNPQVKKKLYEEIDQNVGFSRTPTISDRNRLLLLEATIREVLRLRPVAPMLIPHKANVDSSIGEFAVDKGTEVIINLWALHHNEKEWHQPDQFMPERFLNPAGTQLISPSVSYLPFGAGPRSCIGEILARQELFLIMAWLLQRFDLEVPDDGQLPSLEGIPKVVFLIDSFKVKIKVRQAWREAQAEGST

[8] = target: T2, CYP2C9; test: Inhibition of human hepatic CYP2C9 at 10 uM relative to control; format: ADME
[9] = target: T6, CYP2D6 (Homo sapiens, UniProt P10635); test: Inhibition of human hepatic CYP2D6 at 1 uM relative to control; format: ADME
[10] = target: T6, CYP2D6; test: Inhibition of human hepatic CYP2D6 at 10 uM relative to control; format: ADME
[11] = target: Cytochrome P450 3A4 (Homo sapiens, UniProt P08684); test: Inhibition of human hepatic CYP3A4; format: ADME
[12] = target: T5, Steroid 17-alpha-hydroxylase/17,20 lyase; test: Inhibition of recombinant human CYP17 expressed in human A549 cell membranes using 17-alpha hydroxyprogesterone as substrate and NADPH as cofactor pretreated for 5 mins followed by substrate and cofactor addition after 60 mins by LC/MS analysis
How it was run: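 Enzyme source was purified membranes of A549 cells expressing human CYP17 from an adenoviral vector. 2 µg membrane protein in 0.05 M phosphate pH 7.5 with inhibitor, preincubated 5 min at 25 °C. Reaction started with 10 µM 17α-hydroxyprogesterone and 4.2 mM NADPH, run 60 min at 25 °C, methanol stop. Androstenedione quantified by LC/MS; IC50 is the mean of at least three experiments.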

[13] = tested on: Rattus norvegicus; test: Suppression of serum testosterone levels in po dosed Sprague-Dawley rat administered as single dose measured up to 24 hrs post dose by ELISA; format: functional, organism-based
How it was run: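 Serum was sampled before dosing and at 2, 4, 8 and 24 h. Testosterone was measured by ELISA and expressed as % of the mean pretreatment value; mean ± SEM, n = 6.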

[14] = target: T5, Steroid 17-alpha-hydroxylase/17,20 lyase; test: Potency index, ratio of abiraterone IC50 to compound IC50 for recombinant human CYP17 expressed in human A549 cell membranes; format: cell-based
How it was run: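 Human CYP17 came from purified membranes of A549 cells expressing the cloned gene through an adenoviral system. 2 µg membrane protein was preincubated with inhibitor in 0.05 M phosphate buffer, pH 7.5, at 25 °C for 5 min. The reaction was started with 10 µM 17α-hydroxyprogesterone and 4.2 mM NADPH, run 60 min at 25 °C and stopped with methanol. Androstenedione was quantified by LC/MS.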

T3 sequence (P33261 whole entry): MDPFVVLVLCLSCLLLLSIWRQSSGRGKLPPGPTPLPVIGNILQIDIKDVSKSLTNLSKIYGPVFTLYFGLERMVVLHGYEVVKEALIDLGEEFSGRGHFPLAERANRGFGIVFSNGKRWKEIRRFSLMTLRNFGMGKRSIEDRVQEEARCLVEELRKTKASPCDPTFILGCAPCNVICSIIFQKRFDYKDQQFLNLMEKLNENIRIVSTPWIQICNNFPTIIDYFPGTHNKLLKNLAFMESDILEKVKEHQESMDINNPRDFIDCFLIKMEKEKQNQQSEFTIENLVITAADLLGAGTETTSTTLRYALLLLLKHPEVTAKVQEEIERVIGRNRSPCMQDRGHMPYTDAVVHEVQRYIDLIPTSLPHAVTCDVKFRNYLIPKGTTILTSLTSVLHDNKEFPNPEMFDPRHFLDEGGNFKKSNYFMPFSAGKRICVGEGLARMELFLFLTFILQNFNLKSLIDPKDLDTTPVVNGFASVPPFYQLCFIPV
T2 sequence (P11712 whole entry): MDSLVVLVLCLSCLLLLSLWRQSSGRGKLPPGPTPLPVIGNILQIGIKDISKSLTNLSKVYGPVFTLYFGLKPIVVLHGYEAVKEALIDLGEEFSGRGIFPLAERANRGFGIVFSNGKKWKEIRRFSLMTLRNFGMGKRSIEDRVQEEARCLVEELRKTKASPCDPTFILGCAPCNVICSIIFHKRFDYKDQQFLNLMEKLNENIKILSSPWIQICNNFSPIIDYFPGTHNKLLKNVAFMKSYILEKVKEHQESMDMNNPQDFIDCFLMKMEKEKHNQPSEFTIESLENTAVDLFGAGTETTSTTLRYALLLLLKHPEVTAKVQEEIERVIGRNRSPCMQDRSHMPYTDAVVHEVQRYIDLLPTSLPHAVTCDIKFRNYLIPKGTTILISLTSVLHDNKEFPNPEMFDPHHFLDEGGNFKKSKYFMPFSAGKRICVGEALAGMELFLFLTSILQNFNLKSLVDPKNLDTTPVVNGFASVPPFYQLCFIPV
Chain of Cytochrome P450 3A4 (P08684 whole entry): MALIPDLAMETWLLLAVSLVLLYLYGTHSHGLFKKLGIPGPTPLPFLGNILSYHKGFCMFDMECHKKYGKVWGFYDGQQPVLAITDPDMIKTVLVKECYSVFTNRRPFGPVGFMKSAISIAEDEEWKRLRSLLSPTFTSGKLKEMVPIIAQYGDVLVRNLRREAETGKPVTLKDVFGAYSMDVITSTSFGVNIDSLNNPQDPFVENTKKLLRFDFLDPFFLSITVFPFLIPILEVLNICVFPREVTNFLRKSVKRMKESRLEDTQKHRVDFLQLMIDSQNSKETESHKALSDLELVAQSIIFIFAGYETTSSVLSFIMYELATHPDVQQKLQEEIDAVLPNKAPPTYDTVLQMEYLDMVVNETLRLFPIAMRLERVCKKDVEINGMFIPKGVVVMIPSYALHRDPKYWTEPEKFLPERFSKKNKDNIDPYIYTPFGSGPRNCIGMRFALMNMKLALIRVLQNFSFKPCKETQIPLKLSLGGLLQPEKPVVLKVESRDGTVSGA
T6 sequence (P10635 whole entry): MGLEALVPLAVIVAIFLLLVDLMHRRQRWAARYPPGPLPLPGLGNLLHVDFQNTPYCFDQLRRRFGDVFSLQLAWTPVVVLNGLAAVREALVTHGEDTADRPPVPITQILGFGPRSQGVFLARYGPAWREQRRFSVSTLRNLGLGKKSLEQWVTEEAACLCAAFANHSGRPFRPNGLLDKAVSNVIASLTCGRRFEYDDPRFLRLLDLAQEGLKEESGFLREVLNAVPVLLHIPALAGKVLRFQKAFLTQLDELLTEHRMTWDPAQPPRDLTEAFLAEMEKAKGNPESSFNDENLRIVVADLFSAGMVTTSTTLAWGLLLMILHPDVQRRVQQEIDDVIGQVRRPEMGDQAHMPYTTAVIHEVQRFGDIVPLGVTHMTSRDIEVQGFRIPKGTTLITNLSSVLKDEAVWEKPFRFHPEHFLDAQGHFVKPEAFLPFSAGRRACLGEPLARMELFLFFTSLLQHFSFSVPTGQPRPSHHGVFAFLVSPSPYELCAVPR

SMILES: CC(C)c1ccncc1CN1CCc2c(sc3ccc(F)cc23)C1
- IC50 [1]: 535 nM

SMILES: c1cncc(CN2CCc3c(sc4ccccc34)C2)c1
- IC50 [1]: 28.1 to 54.9 nM

SMILES: c1cncc(CN2CCc3c([nH]c4ccccc34)C2)c1
- IC50 [1]: 229 nM

SMILES: CC(C)(C)OC(=O)Nc1ccc2sc3c(c2c1)CCN(Cc1cccnc1)C3
- IC50 [1]: > 1000 nM

SMILES: Fc1ccc2sc3c(c2c1)CCN(Cc1cncnc1)C3
- IC50 [1]: 80.6 nM

SMILES: C[C@]12CC[C@H](O)CC1=CC[C@@H]1[C@@H]2CC[C@]2(C)C(c3cccnc3)=CC[C@@H]12 [ABIRATERONE]
- IC50 [1]: 24.7 nM
- inhibition at 1 µM [2]: 31.6%
- inhibition at 10 µM [3]: 91.6%
- inhibition at 10 µM [4]: 92.5%
- inhibition at 1 µM [5]: 34%
- inhibition at 1 µM [6]: 39.6%
- residual activity at 1 µM [7]: 74%
- inhibition at 10 µM [8]: 82.5%
- inhibition at 1 µM [9]: 10.4%
- inhibition at 10 µM [10]: 78.5%

SMILES: Cc1cncc(CN2CCc3c(sc4ccc(F)cc34)C2)c1
- IC50 [1]: 121 nM

SMILES: O=C(c1cccnc1)N1CCc2c(sc3ccc(F)cc23)C1
- IC50 [1]: > 1000 nM

SMILES: CC(=O)Nc1ccc2sc3c(c2c1)CCN(Cc1cccnc1)C3
- IC50 [1]: > 1000 nM

SMILES: Brc1ccc2sc3c(c2c1)CCN(Cc1cccnc1)C3
- IC50 [1]: 517 nM

SMILES: Oc1ccc2sc3c(c2c1)CCN(Cc1cccnc1)C3
- IC50 [1]: 20.9 nM
- inhibition at 1 µM [2]: 0%
- inhibition at 10 µM [3]: 71.6%
- IC50 [11]: 5280 nM
- inhibition at 10 µM [4]: 71.2%
- inhibition at 1 µM [5]: 25.4%
- inhibition at 1 µM [6]: 7.9%
- inhibition at 10 µM [8]: 17.5%
- inhibition at 1 µM [9]: 1.3%
- IC50 [12]: 23.7 nM
- inhibition at 10 µM [10]: 18.9%

SMILES: Cc1ccncc1CN1CCc2c(sc3ccc(F)cc23)C1
- Activity [13]: Dose-dependent effect
- IC50 [1]: 15.8 nM
- inhibition at 1 µM [2]: 0%
- inhibition at 10 µM [3]: 65.2%
- Ratio IC50 [14]: 1.5
- IC50 [11]: 8560 nM
- inhibition at 10 µM [4]: 62.2%
- inhibition at 1 µM [5]: 16.3%
- inhibition at 1 µM [6]: 11.7%
- residual activity at 1 µM [7]: 52%
- inhibition at 10 µM [8]: 21.8%
- inhibition at 1 µM [9]: 12%
- IC50 [12]: 20.1 nM
- inhibition at 10 µM [10]: 56.8%

SMILES: CC1(C)OB(c2ccc3sc4c(c3c2)CCN(Cc2cccnc2)C4)OC1(C)C
- IC50 [1]: 115 nM

SMILES: CNC(=O)c1ccc2sc3c(c2c1)CCN(Cc1cccnc1)C3
- IC50 [1]: > 1000 nM

SMILES: Cc1ccc2sc3c(c2c1)CCN(Cc1cccnc1)C3
- IC50 [1]: 257 nM

SMILES: COc1ccc2sc3c(c2c1)CCN(Cc1cccnc1)C3
- IC50 [1]: > 1000 nM

SMILES: COc1cncc(CN2CCc3c(sc4ccc(F)cc34)C2)c1
- IC50 [1]: 33.9 nM
- inhibition at 1 µM [2]: 0%
- inhibition at 10 µM [3]: 84.9%
- IC50 [11]: 6530 nM
- inhibition at 10 µM [4]: 61.2%
- inhibition at 1 µM [5]: 8.7%
- inhibition at 1 µM [6]: 0%
- inhibition at 10 µM [8]: 53.8%
- inhibition at 1 µM [9]: 21.7%
- IC50 [12]: 45 nM
- inhibition at 10 µM [10]: 76.1%

SMILES: Fc1ccc2sc3c(c2c1)CCN(Cc1cccnc1)C3
- IC50 [1]: 28.1 nM
- inhibition at 1 µM [2]: 6.6%
- inhibition at 10 µM [3]: 92.5%
- IC50 [11]: 7900 nM
- inhibition at 10 µM [4]: 71.6%
- inhibition at 1 µM [5]: 20.6%
- inhibition at 1 µM [6]: 47.3%
- inhibition at 10 µM [8]: 53.2%
- inhibition at 1 µM [9]: 37.5%
- IC50 [12]: 29 nM
- inhibition at 10 µM [10]: 83.7%

SMILES: Fc1ccc2sc3c(c2c1)CCN(Cc1cnccc1-c1ccccc1)C3
- IC50 [1]: > 1000 nM

SMILES: C=C(C)c1ccncc1CN1CCc2c(sc3ccc(F)cc23)C1
- IC50 [1]: 980 nM

SMILES: N#Cc1ccc2sc3c(c2c1)CCN(Cc1cccnc1)C3
- IC50 [1]: 257 nM

SMILES: Fc1ccc2sc3c(c2c1)CCN(Cc1cnccc1C1CC1)C3
- IC50 [1]: 61.1 nM

SMILES: Fc1ccc2sc3c(c2c1)CCN(Cc1c[nH]cn1)C3
- IC50 [1]: 29.8 nM
- inhibition at 1 µM [2]: 98.5%
- inhibition at 10 µM [3]: 98.7%
- IC50 [11]: 685 nM
- inhibition at 10 µM [4]: 99.4%
- inhibition at 1 µM [5]: 87.9%
- inhibition at 1 µM [6]: 91.2%
- inhibition at 10 µM [8]: 100%
- inhibition at 1 µM [9]: 35.7%
- IC50 [12]: 24.3 nM
- inhibition at 10 µM [10]: 49.6%

SMILES: Fc1ccc2sc3c(c2c1)CCN(Cc1cnccc1Br)C3
- IC50 [1]: 75.8 nM

SMILES: Fc1ccc2sc3c(c2c1)CCN(Cc1ccncc1)C3
- IC50 [1]: > 1000 nM

SMILES: Fc1cncc(CN2CCc3c(sc4ccc(F)cc34)C2)c1
- IC50 [1]: 56.5 nM
- inhibition at 1 µM [2]: 0%
- inhibition at 10 µM [3]: 61.3%
- IC50 [11]: 9030 nM
- inhibition at 10 µM [4]: 69.5%
- inhibition at 1 µM [5]: 10.6%
- inhibition at 1 µM [6]: 5.3%
- inhibition at 10 µM [8]: 51.6%
- inhibition at 1 µM [9]: 50.8%
- IC50 [12]: 45.4 nM
- inhibition at 10 µM [10]: 62.5%

SMILES: Fc1ccc2sc3c(c2c1)CCN(Cc1cncc2ccccc12)C3
- IC50 [1]: 390 nM

SMILES: Clc1ccc2sc3c(c2c1)CCN(Cc1cccnc1)C3
- IC50 [1]: 449 nM
